From ChEMBL document CHEMBL4052782, “Neuropathic pain-alleviating effects of pyrazole-conjugated arylsulfonamides as 5-HT6 receptor antagonists” (Bioorg Med Chem Lett, 2017) come the findings set out here.

Data set [1] has as its target T1, 5-hydroxytryptamine receptor 6 (Homo sapiens, UniProt P50406). Kind of data set: Antagonist activity at human 5-HT6R expressed in human HeLa cells assessed as inhibition of 5-HT-induced cAMP levels pre-treated for 10 mins before 30 mins stimulation with 5-HT by D2-dye based HTRF assay. In kind it is functional, cell-based. The procedure, abridged: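 HeLa cells stably expressing human 5-HT6 receptor, kept at 37°C in 5% CO2/95% air, suspended in PBS with 2 mM IBMX. Compound pretreatment 10 min, then 100 nM 5-HT stimulation 30 min. d2-labelled cAMP and cryptate-labelled anti-cAMP antibody added, 1 h at room temperature. Fluorescence read at 314 nm excitation, 668 and 620 nm emission.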

Data set [2] concerns the target T1, 5-hydroxytryptamine receptor 6. Description: Inhibition of ligand binding to human 5-HT6R at 10 uM relative to control.
The subject of data set [3] is Rattus norvegicus. Description: Antineuropathic pain activity in rat spinal nerve ligation model assessed as effect on mechanical allodynia by measuring frequency of paw withdrawal at 100 mg/kg, po measured up to 3 hrs. The format is functional, organism-based. Summed up: (§1)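 Rats with spinal nerve ligation neuropathic injury, dosed orally at 100 mg/kg (n = 3–6 per group). Allodynia tested before injury, before dosing (post-injury day 14), and 1, 3 and 5 h after dosing. Values compared with pre-administration values by paired t-test, P < 0.05.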

The target in data set [4] is Voltage-gated inwardly rectifying potassium channel KCNH2 (Homo sapiens, UniProt Q12809). Kind of data set: Inhibition of human ERG expressed in CHOK1 cells by patch clamp method.
Voltage-gated inwardly rectifying potassium channel KCNH2, sequence (Q12809 whole entry): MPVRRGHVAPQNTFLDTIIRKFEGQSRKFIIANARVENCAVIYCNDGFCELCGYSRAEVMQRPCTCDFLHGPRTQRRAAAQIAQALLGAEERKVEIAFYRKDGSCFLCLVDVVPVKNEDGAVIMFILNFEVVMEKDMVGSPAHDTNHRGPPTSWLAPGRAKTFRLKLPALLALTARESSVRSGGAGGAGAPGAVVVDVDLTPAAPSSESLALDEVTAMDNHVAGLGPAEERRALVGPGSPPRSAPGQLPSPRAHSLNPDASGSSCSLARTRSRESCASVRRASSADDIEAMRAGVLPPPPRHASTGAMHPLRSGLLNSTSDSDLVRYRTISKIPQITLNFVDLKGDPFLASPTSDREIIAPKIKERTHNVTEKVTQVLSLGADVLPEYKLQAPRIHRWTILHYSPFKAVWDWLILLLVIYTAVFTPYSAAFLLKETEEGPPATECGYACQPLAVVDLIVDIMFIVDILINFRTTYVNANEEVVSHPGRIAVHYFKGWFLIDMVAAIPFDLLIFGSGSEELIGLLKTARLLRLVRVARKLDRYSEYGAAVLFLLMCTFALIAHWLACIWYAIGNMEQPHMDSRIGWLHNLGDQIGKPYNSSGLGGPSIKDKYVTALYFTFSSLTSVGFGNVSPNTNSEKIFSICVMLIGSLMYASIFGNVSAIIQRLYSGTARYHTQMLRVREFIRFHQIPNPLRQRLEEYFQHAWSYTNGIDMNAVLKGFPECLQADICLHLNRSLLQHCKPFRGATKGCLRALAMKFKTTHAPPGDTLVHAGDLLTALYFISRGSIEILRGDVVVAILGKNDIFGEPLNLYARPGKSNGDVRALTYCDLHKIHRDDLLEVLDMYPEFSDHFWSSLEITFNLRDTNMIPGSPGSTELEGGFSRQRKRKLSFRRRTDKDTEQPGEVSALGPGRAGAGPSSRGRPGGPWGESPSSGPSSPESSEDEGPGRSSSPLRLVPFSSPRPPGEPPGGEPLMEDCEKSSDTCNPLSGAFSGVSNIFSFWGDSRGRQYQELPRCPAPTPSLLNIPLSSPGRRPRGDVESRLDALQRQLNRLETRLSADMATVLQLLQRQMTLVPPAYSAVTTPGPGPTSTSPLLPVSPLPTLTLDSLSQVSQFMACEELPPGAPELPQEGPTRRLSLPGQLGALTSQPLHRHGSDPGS
Data set [5] concerns the target CYP2D6 (Homo sapiens, UniProt P10635). Description: Inhibition of recombinant human CYP2D6 expressed in baculosomes assessed as remaining activity at 10 uM preincubated for 10 mins followed by Vivid substrate addition in presence of NADP+ by fluorescence assay relative to […]. In kind it is ADME. The following applies: probe Vivid substrate, read-out: Activity. The procedure, abridged:
(§2)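 Remaining percent CYP activity measured at 10 µM test concentration. Values are means ± SD of triplicate experiments.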

Data set [6] has as its target CYP2C9 (Homo sapiens, UniProt P08684). Description: Inhibition of recombinant human CYP2C9 expressed in baculosomes assessed as remaining activity at 10 uM preincubated for 10 mins followed by Vivid CYP450 substrate addition in presence of NADP+ by fluorescence assay relative to miconazole. In kind it is ADME. Conditions: probe Vivid CYP450 substrate, read-out: Activity. Summed up:
as §2

For data set [7], the target named is CYP3A4 (Homo sapiens, UniProt P08684). Description: Inhibition of recombinant human CYP3A4 expressed in baculosomes assessed as remaining activity at 10 uM preincubated for 10 mins followed by Vivid CYP450 substrate addition in presence of NADP+ by fluorescence assay relative to ketoconazole. In kind it is ADME. Conditions: probe Vivid CYP450 substrate, read-out: Activity. The procedure, abridged:
as §2

Data set [8] relates to Rattus norvegicus. Kind of data set: Poteny index, ratio of gabapentin to test compound antineuropathic pain activity in rat spinal nerve ligation model assessed as effect on mechanical allodynia by measuring frequency of paw withdrawal at 100 mg/kg, po. The format is functional.
For data set [9], the system named is Rattus norvegicus. Description: Antineuropathic pain activity in rat spinal nerve ligation model assessed as effect on cold allodynia by measuring paw withdrawal response at 100 mg/kg, po measured up to 5 hrs. The format is functional, organism-based. The procedure, abridged: as §1

Activity calls are given as the source filed them. The calls are words filed in the database; no cut-off is given here.

T1 sequence (P50406 whole entry): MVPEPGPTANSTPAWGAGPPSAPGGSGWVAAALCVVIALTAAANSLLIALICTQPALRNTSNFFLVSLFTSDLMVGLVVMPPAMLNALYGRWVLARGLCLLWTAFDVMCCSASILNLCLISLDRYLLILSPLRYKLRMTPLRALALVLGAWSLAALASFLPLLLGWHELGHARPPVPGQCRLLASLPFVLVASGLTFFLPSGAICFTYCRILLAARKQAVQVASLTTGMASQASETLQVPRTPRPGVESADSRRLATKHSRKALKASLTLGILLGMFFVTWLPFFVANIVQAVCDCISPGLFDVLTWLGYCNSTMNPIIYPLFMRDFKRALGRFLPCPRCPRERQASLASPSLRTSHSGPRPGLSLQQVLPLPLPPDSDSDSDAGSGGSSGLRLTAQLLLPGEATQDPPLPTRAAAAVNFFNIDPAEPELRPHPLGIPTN
CYP3A4, sequence (P08684 whole entry): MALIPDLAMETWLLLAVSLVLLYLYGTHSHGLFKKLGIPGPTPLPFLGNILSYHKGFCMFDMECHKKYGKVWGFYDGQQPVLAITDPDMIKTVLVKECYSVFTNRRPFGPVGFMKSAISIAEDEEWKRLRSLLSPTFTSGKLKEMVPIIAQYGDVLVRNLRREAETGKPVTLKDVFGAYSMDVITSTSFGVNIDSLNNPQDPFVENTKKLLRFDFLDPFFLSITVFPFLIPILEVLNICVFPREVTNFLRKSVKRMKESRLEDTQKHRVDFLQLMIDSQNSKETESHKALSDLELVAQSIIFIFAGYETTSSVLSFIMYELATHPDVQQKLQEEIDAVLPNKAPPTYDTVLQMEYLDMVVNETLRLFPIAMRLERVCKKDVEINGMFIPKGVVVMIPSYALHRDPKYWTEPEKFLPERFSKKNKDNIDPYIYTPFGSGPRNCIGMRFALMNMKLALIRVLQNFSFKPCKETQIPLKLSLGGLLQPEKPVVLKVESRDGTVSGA
CYP2D6, sequence (P10635 whole entry): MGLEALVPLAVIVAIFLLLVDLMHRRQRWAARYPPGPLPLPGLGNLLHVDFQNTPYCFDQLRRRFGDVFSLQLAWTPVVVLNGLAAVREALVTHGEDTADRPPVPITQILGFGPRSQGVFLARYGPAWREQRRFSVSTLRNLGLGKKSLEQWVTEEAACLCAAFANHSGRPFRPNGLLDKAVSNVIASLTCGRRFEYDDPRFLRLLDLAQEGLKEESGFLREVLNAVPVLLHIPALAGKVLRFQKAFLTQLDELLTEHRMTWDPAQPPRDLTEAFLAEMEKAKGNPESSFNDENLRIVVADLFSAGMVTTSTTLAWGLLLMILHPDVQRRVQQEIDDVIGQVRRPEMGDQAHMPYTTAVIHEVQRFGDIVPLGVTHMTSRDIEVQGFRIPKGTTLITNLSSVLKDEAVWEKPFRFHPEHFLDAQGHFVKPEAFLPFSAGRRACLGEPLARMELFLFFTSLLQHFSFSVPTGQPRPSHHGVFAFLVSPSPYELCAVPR
CYP2C9, sequence (P08684 whole entry): as the sequence (P08684 whole entry) above

Consider `CC(C)Cc1cc(CNS(=O)(=O)c2c(Cl)cccc2Cl)nn1-c1ccccc1`, for which, in data set [1], the half-maximal inhibitory concentration (IC50) is 5650 nM. Besides, in data set [2], the inhibition is 59.4%.
Take `O=C1c2[nH]nc(NS(=O)(=O)c3ccc4ccccc4c3)c2CCN1CC1CCNCC1`: the IC50 in data set [1] was determined as 310 nM. In addition, the inhibition in data set [2] worked out at 94.1%.
On the same counts, the results for `Cc1c(Cl)cccc1S(=O)(=O)NCc1cc(CC(C)C)n(-c2ccccc2)n1` are 4010 nM and 72.3%.
With `CC(C)Cc1cc(CNS(=O)(=O)Cc2cccc3ccccc23)nn1-c1ccc(F)cc1`, the inhibition in data set [2] worked out at 36.1%.
Regarding `CC(C)Cc1cc(CNS(=O)(=O)c2ccccc2)nn1-c1ccccc1`, the inhibition in data set [2] was 11.3%.
Consider `CC(C)Cc1cc(CNS(=O)(=O)c2cccc(Cl)c2)nn1-c1ccccc1`, for which, in [1], the IC50 was 10900 nM. Further, the inhibition in data set [2] came out at 40.8%.
For the compound `CC(C)Cc1cc(CNS(=O)(=O)c2cccc3cccnc23)nn1-c1ccc(F)cc1`, in data set [3], the Activity entry is “Active”. The figures for the half-inhibitory concentration (IC50) in [1] and in data set [4] were 1780 nM and 1600 nM, respectively. Further, the inhibition in data set [2] was found to be 93.4%. Besides, the activity at 10 µM amounted to 64.8% in data set [5], 3.87% in data set [6] and 34.5% in [7]. The Ratio in data set [8] amounted to 60. Moreover, in data set [9], the Activity entry is “inactive”.
Consider `CC(C)Cc1cc(CNS(=O)(=O)Cc2cccc3ccccc23)nn1-c1ccccc1`, for which, in data set [2], the inhibition worked out at 28.7%.
As for `CC(C)Cc1cc(CNS(=O)(=O)c2cccc3ccccc23)nn1-c1ccccc1`, the IC50 in [1] came to 2430 nM. Moreover, the inhibition in data set [2] stood at 77.7%.
For `CC(C)Cc1cc(CNS(=O)(=O)c2cccc3cccnc23)nn1-c1ccccc1`, the Activity result in data set [3] is “Active”. In [1], the IC50 is 1420 nM. In [2], the inhibition is 106%. In addition, the activity at 10 µM in [5] stood at 119%; in [7], 52.2%. In addition, in [9], the Activity entry is “inactive”.
In the case of `CC(C)Cc1cc(CNS(=O)(=O)c2cccc(F)c2)nn1-c1ccccc1`, in [2], the inhibition worked out at 19.5%.
`CC(C)Cc1cc(CNS(=O)(=O)c2ccc(C(C)(C)C)cc2)nn1-c1ccccc1`: the IC50 in [1] is 8780 nM. Besides, the inhibition in data set [2] stood at 51.1%.
On the same counts, the results for `CC(C)Cc1cc(CNS(=O)(=O)c2ccc3ccccc3c2)nn1-c1ccccc1` are 3300 nM and 67.8%.
In the case of `NCC1(CC(=O)O)CCCCC1`, in [3], the Activity result was “Active”.
